Assay results published in ChEMBL document CHEMBL1141653, “New bis(2-aminoimidazoline) and bisguanidine DNA minor groove binders with potent in vivo antitrypanosomal and antiplasmodial activity” (J Med Chem, 2008).

Columns and labels:
[1] = system: L6; test: Cytotoxicity against rat L6 cells; format: cell-based
[2] = system: Plasmodium falciparum; test: Antiplasmodial activity against Plasmodium falciparum K1 in [3H]hypoxanthine incorporation assay; format: functional, organism-based; settings: K1, 72 h
Method in brief: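 K1 erythrocytic stages in RPMI 1640 without hypoxanthine with AlbuMax, human A⁺ red cells at 2.5% hematocrit, 0.3% parasitemia. Compounds taken from 10 mg/mL DMSO stock, tested as serial doubling dilutions at 37 °C in 4% CO₂/3% O₂/93% N₂. After 48 h, ³H-hypoxanthine (0.5 µCi) added for 24 h more; incorporation by scintillation counting. IC₅₀ from sigmoidal curves.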

[3] = system: Trypanosoma brucei rhodesiense; test: Antitrypanosomal activity against Trypanosoma brucei rhodesiense STIB900; format: functional, organism-based
Method in brief: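 Bloodstream forms (10⁴ per well) in MEM with 15% heat-inactivated horse serum, 25 mM HEPES, 2-mercaptoethanol, hypoxanthine. 3-fold serial dilutions from 90 to 0.123 µg/mL, in duplicate. Incubation 72 h at 37 °C, 5% CO₂. Resazurin then added for 2–4 h more. Fluorescence read at ex 536 / em 588 nm.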

[4] = system: Ferriprotoporphyrin IX; test: Inhibition of ferriprotoporphyrin 9 biomineralization at 1 mg/ml; format: functional
Method in brief: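 β-Hematin formation: hemin chloride (0.5 mg/mL in DMSO) with 0.5 M sodium acetate pH 4.4 and drug dilutions, 37 °C for 18–24 h. Pellet washed with DMSO, dissolved in 0.1 N NaOH, A405 read. Percent inhibition relative to solvent control. IC₅₀ derived, or percent inhibition at 1 mg/mL (highest concentration) given when no IC₅₀.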

[5] = Selectivity index, ratio of IC50 for rat L6 cells to IC50 for Plasmodium falciparum K1; format: functional
Method in brief: (§1)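 Ratio of the IC₅₀ on L-6 rat skeletal myoblasts to the parasite IC₅₀. Cytotoxicity measured in RPMI 1640 with L-glutamine and 10% FBS, serial dilutions 90 to 0.123 µg/mL, duplicate. After 72 h, Alamar blue (resazurin) added for 2 h. Fluorescence read at ex 536 / em 588 nm.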

[6] = Selectivity index, ratio of IC50 for rat L6 cells to IC50 for Trypanosoma brucei rhodesiense STIB900; format: functional; method in brief: as §1
[7] = Binding affinity for DNA assessed as thermal melting temperature
Method in brief: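 Thermal melting of poly(dA)·poly(dT): DNA at 40 µM base with compound at 12 µM (ratio 0.3) in MES 0.01 M / EDTA 0.001 M buffer, pH 6.25. A260 followed from 20 to 95 °C at 0.5 °C/min. Value is ΔTm.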

| SMILES | IC50 [1] [µM] | IC50 [2] [µM] | IC50 [3] [µM] | inhibition [4] [%] | Ratio IC50 [5] | Ratio IC50 [6] | ΔTm [7] [°C] |
| --- | --- | --- | --- | --- | --- | --- | --- |
| N=C(N)Nc1ccc(C(=O)Nc2ccccc2)cc1 | > 309 | 13.3 | 87.4 |  |  |  |  |
| c1cc2c(cc1NC1=NCCN1)OCCO2 | > 351 | > 19 | 68.4 |  |  |  |  |
| CN(C)c1ccc(NC2=NCCN2)cc1 | > 324 | > 18 | 46.6 |  |  |  |  |
| COc1ccc(NC2=NCCN2)cc1OC | > 349 | 14.8 | 84.2 |  |  |  |  |
| S=C(Nc1ccccc1)Nc1ccc(NC2=NCCN2)cc1 | 91.1 | 3.1 | 2.6 |  |  |  |  |
| CSc1ccc(NC2=NCCN2)cc1 | 174 | 1.7 | 7.3 |  |  |  |  |
| CN(C)c1ccc(NC(=N)N)cc1 | > 358 | > 19 | 20.1 |  |  |  |  |
| c1cc2c(cc1NC1=NCCN1)OCO2 | > 372 | > 20 | 93.5 |  |  |  |  |
| Cc1ccc(NC(=N)N)cc1 | > 484 | > 27 | 164 |  |  |  |  |
| O=C(Nc1ccc(NC2=NCCN2)cc1)c1ccccc1 | > 284 | > 15 | 94.7 |  |  |  |  |
| c1ccc(Nc2ccc(NC3=NCCN3)cc2)cc1 | 90.7 | 0.549 | 1.2 |  |  |  |  |
| CC(C)(C)OC(=O)N1CCN(C(=O)OC(C)(C)C)C1=Nc1ccc(S(=O)(=O)c2ccc(N=C3N(C(=O)OC(C)(C)C)CCN3C(=O)OC(C)(C)C)cc2)cc1 | 56.4 | 0.055 | 2.6 | 27 | 1025 |  |  |
| N=C(N)Nc1ccc2c(c1)Cc1cc(NC(=N)N)ccc1-2 | 4.7 | 0.0023 | 0.024 |  | 2043 | 196 |  |
| c1ccc(Cc2ccc(NC3=NCCN3)cc2)cc1 | 73 | 1.7 | 4.9 |  |  |  |  |
| N=C(N)Nc1ccc(N)cc1 | 132 | > 26 | 311 |  |  |  |  |
| CC(=O)c1ccc(NC(=N)N)cc1 | > 421 | > 23 | 155 |  |  |  |  |
| CCOC(CNC(=N)Nc1ccc(Cc2ccc(NC(=N)NCC(OCC)OCC)cc2)cc1)OCC | > 175 | 0.036 | 0.316 |  | >4861 | >553 | 5.3 |
| c1cc2c(cc1NC1=NCCN1)CCC2 | > 378 | 5.3 | 9.2 |  |  |  |  |
| COc1ccc(NC(=N)N)cc1OC | > 388 | 14.8 | 237 |  |  |  |  |
| c1ccc(NC2=NCCN2)cc1 | > 455 | > 25 | 182 |  |  |  |  |
| N=C(N)Nc1ccc(NC(=O)c2ccccc2)cc1 | > 309 | 10.4 | 122 |  |  |  |  |
| O=C(c1ccccc1)c1ccc(NC2=NCCN2)cc1 | 226 | 5.2 | 9.4 |  |  |  |  |
| c1ccc(Oc2ccc(NC3=NCCN3)cc2)cc1 | 167 | 5.7 | 5 |  |  |  |  |
| N=C(N)Nc1ccc(Oc2ccccc2)cc1 | 59.9 | 7.9 | 18.8 |  |  |  |  |
| N=C(N)Nc1ccc(Cc2ccccc2)cc1 | 43.9 | 3.8 | 15.9 |  |  |  |  |
| Nc1ccc(NC2=NCCN2)cc1 | > 423 | 15 |  |  |  |  |  |

| SMILES | IC50 [1] [µM] | IC50 [2] [µM] | IC50 [3] [µM] | inhibition [4] [%] | Ratio IC50 [5] | Ratio IC50 [6] | ΔTm [7] [°C] |
| --- | --- | --- | --- | --- | --- | --- | --- |
| c1ccc(Sc2ccc(NC3=NCCN3)cc2)cc1 | 28.5 | 1.2 | 1.9 |  |  |  |  |
| N=C(N)Nc1ccc(C(=O)c2ccc(NC(=N)N)cc2)cc1 | 2.7 | 0.068 | 0.206 |  | 40 | 13 | 27.6 |
| N=C(N)Nc1ccc(NC(=O)Nc2ccccc2)cc1 | > 234 | 4.1 | 32.9 |  |  |  |  |
| N=C(N)Nc1ccc(N2CCCCC2)cc1 | 232 | 7.9 | 48.6 |  |  |  |  |
| Cc1ccc(NC2=NCCN2)cc1 | > 425 | > 23 | 262 |  |  |  |  |
| N=C(N)Nc1ccc2c(c1)OCO2 | > 417 | > 23 | 146 |  |  |  |  |
| N=C(N)Nc1ccc(Nc2ccccc2)cc1 | 49.5 | 1.6 | 4.8 |  |  |  |  |
| CCc1ccc(NC(=N)N)cc1 | 310 | 9 | 45.7 |  |  |  |  |
| CCN(CC)c1ccc(NC2=NCCN2)cc1 | > 444 | 15 | 40.1 |  |  |  |  |
| O=C(Nc1ccccc1)c1ccc(NC2=NCCN2)cc1 | > 284 | > 15 | 42.9 |  |  |  |  |
| c1cc(N2CCCCC2)ccc1NC1=NCCN1 | > 283 | 12 | 50.4 |  |  |  |  |
| Cc1ccc(NC2=NCCN2)cc1C | > 398 | 17.1 | 49.8 |  |  |  |  |
| N=C(N)c1ccc(OCCCCCOc2ccc(C(=N)N)cc2)cc1 |  |  |  |  |  |  | 32.3 |
| CC(=O)c1ccc(NC2=NCCN2)cc1 | > 375 | 5.7 | 54.6 |  |  |  |  |
| Cc1ccc(NC(=N)N)cc1C | 190 | 12.2 | 39.9 |  |  |  |  |
| N=C(N)Nc1ccc(C(=O)c2ccccc2)cc1 | 118 | > 18 | 14.4 |  |  |  |  |
| N=C(N)Nc1ccc(S(=O)(=O)c2ccc(NC(=N)N)cc2)cc1 | > 222 | 0.444 | 4.3 |  | >500 | >51 | 12.8 |
| O=C(Nc1ccccc1)Nc1ccc(NC2=NCCN2)cc1 | > 219 | 3.4 | 45.4 |  |  |  |  |
| CSc1ccc(NC(=N)N)cc1 | 240 | 1.3 | 5.9 |  |  |  |  |
| N=C(N)Nc1ccc2c(c1)CCC2 | 73.7 | 0.95 | 0.99 |  |  |  |  |
| N=C(N)Nc1ccc(NC(=S)Nc2ccccc2)cc1 | > 225 | 8.7 | 1.3 |  |  |  |  |
| Nc1nc(N)nc(Nc2ccc([As]3SCC(CO)S3)cc2)n1 (centres undefined) [MELARSOPROL] |  | 5.5 |  |  |  |  |  |
| CCN(CC)c1ccc(NC(=N)N)cc1 | 78.1 | 5.7 | 2.4 |  |  |  |  |
| N=C(N)Nc1ccc2c(c1)OCCO2 | > 391 | 9 | 150 |  |  |  |  |
| O=S(=O)(c1ccc(NC2=NCCN2)cc1)c1ccc(NC2=NCCN2)cc1 | > 196 | 5.6 | 32.4 |  | >35 | >6 | 12.1 |
